Bioassay records deposited in PubChem by The Scripps Research Institute Molecular Screening Center.
Compounds with a hit are over-represented: about 1.2% of the library has one in this group of screens.
EBNA-1 inh: EBNA-1 DNA-binding inhibitors, primary screen, biochemical, fluorescence polarization. inhibition, % at 14.8 µM. 300,000 tested, 0.34% active. AID 1950, 2009; in the data active = inhibition above about 28%
HCV NS3 hel inh: inhibitors of HCV NS3 helicase, primary screen, biochemical, Cy5 molecular beacon fluorescence. NS3 helicase DNA unwinding. 290,000 tested, 0.56% active. Hepatitis C virus NS3 helicase. inhibition, % at 10.9 µM. AID 1800, 2009;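 active = inhibition above the mean of all tested compounds plus 3 SD, set per campaign, cut at about 35% in these data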;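 note: 0% = DMSO wells and 100% = thioflavine S control wells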
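System: NS3 helicase fragment of HCV / Schedule: 1 h at 25 °C / Control set: DMSO alone as 0% and 110 µM thioflavine S as 100% / Reagent: Cy5/quencher beacon DNA duplex and ATP to start / Technique: Cy5 fluorescence / Replication: singlicate / Evaluation: % inhibition of end-to-start signal ratio versus controls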
ZTA counter: blocks Epstein-Barr virus ZTA, an EBNA-1 counter-screen; inhibition, % at 11 µM; AID 2234; ZTA-DNA binding, fluorescence polarization; 320,000 tested, 0.15% active; in the data active = inhibition above about 33%
Target sequence (P03206 whole entry, looked up): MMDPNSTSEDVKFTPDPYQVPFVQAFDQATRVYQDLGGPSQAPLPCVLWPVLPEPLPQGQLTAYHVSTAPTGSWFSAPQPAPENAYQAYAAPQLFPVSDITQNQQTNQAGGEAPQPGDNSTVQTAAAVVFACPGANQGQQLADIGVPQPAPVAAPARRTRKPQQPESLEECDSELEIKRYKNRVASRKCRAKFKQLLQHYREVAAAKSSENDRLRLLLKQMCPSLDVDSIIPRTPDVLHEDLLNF
core dimer inh: inhibitors of HCV core protein dimerization, primary screen, biochemical, TR-FRET, high-throughput | inhibition, % at 5 µM | TR-FRET GST/Flag-core106 dimerization, 1536-well | 300,000 tested, 0.33% active | AID 1899, 2009;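 active = inhibition above the mean of all tested compounds plus 3 SD, set per screening campaign, cut at about 45% in these data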
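Assay system: GST-tagged and Flag-tagged HCV core protein residues 1-106 / Times: compound-protein-antibody incubation 4 h at 22.5 °C / Signal: time-resolved FRET, ex 340 nm, em 617 and 671 nm / Evaluation: % inhibition based on acceptor/donor emission ratio / Benchmarks: wells lacking GST-core106 and wells with excess unlabelled core106 / Repeats: singlicate, one well per compound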
NS3 hel confirm: HCV NS3 helicase inhibitors, retest, confirmation, biochemical, Cy5 molecular beacon fluorescence, triplicate; 1,600 tested, 31% active; shares compounds with HCV NS3 hel inh; NS3 helicase DNA unwinding; inhibition, % at 10.9 µM;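 active = inhibition above the mean of all tested compounds plus 3 SD, cutoff set per campaign, cut at about 36% in these data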
DNA FID counter: compounds displacing fluorescent DNA intercalator, artefact control for HCV NS3 helicase inhibitor project, biochemical, FID fluorescence, triplicate; inhibition, % at 7.9 µM; AID 1945, 2009; 1,600 tested, 4% active; DNA fluorescent intercalator displacement; shares compounds with HCV NS3 hel inh; in the data active = inhibition above about 37%;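 note: 0% = vehicle and 100% = reference compound; higher means more displacement of ethidium bromide from the DNA hairpin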
FID counter DR: compounds displacing fluorescent intercalator from DNA, dose response, counter-screen for HCV NS3 helicase inhibitor project, biochemical, fluorescence; shares compounds with HCV NS3 hel inh; fluorescent intercalator displacement from DNA; IC50, µM; 120 tested, under 10 active; call rule not given here
Starred values were filed as active, the others as inactive; · = not tested or not shown; + = active, no number.

SMILES	EBNA-1 inh	HCV NS3 hel inh	ZTA counter	core dimer inh	NS3 hel confirm	DNA FID counter	others
Cc1c(C(=O)c2ccc(F)cc2F)c2ccccn2c1CCC#N	-9.4	49.0*	-19.6	-18.1	-7.3	14.1
Cc1cccc(Nc2nnc(SC/C(O)=C(\C#N)c3nc4ccccc4[nH]3)s2)c1C	0.4	48.0*	-2.1	34.0	-8.8	-16.8
CCn1c(/C=C/c2ccc(O)cc2)nc2ccccc2c1=O	13.9	-9.3	5.3	1.4	·	·
Cn1c2ccccc2c(=O)c2ccc(-c3ccc4c(c3)OCO4)cc21	10.8	42.8*	8.7	20.2	7.0	1.6
Clc1ccc(OCc2nnc3n2CCCCC3)c(Cl)c1	0.9	-7.0	2.8	0.4	·	·
CN1CCN(CC(=O)Nc2cc(N(C)C)nc3ccccc23)CC1	9.9	23.4	-2.5	-2.6	·	·
Cn1c(-c2ccc3c(c2)OCO3)cc(=O)c2ccccc21	-4.9	5.4	-5.8	-2.8	·	·
Cc1cc(S(=O)(=O)N2CCCCC2)c(C)s1	-11.4	67.1*	-15.1	-9.0	-10.1	-4.7
Cc1cc2c(c(=O)o1)C(CCC1CCCCC1)C(C#N)=C(N)O2 (stereo not drawn)	-0.2	38.8*	-4.0	3.9	-21.4	-5.5
COc1cccc(NC(=O)CN(C)C(=O)Cn2cnc3ccccc3c2=O)c1	-12.1	·	9.5	-3.7	·	·
CCOc1cccc(C2C(C(=O)c3ccc(C)o3)=C(O)C(=O)N2Cc2ccccc2)c1 (stereo not drawn)	·	62.0*	·	·	78.6*	-28.6	FID counter DR=>79.4
CC1=NN(c2ccccc2)C(=O)C1C=Nc1ccc(N(C)C)cc1 (stereo not drawn)	82.3*	44.1*	+	-7.2	-0.9	0.9
Cc1ccc(C(=O)N/N=C/c2ccc(-c3ccc(Br)cc3[N+](=O)[O-])o2)o1	0.6	48.1*	7.7	24.6	2.4	8.9
Cc1cccc(CNC(=O)CC2C(=O)NCCN2C2CCCC2)c1 (stereo not drawn)	5.3	-3.0	-3.6	-9.9	·	·
CCn1cc(CN2CCCC(C(=O)c3ccc(-c4ccccc4)cc3)C2)cn1 (stereo not drawn)	0.4	-26.0	6.4	2.8	·	·
CCCOc1ccc(/C(O)=C2\C(=O)C(=O)N(c3ccccn3)C2c2ccccc2F)cc1C (stereo not drawn)	-9.8	47.5*	12.6	4.2	94.2*	-30.7	FID counter DR=>79.4
Cc1c(C(=O)Nc2c(F)cc(F)cc2Br)sc2ncn(CC(=O)N3CCCC3)c(=O)c12	-7.2	2.5	-5.5	4.1	·	·
S=c1[nH]nc(-c2ccco2)n1/N=C/c1ccc(Cl)cc1Cl	10.6	8.6	22.0	3.3	·	·
CC(OC(=O)CCN=C1NS(=O)(=O)c2ccccc21)C(=O)Nc1ccc(N(C)C)cc1 (stereo not drawn)	-8.0	·	3.8	-7.2	·	·
CCOC(=O)C1CCCN(C(=O)/C(=C/c2ccco2)NC(=O)c2ccccc2)C1 (stereo not drawn)	-3.6	45.2*	1.1	6.1	-16.2	-37.4
O=C1CNC(=S)N1c1nc(-c2ccccc2)cs1	-7.0	0.3	0.0	-3.9	·	·
COc1ccc2ccccc2c1/C=N\NC(=O)c1cccnc1	6.8	·	0.5	-9.4	·	·
O=C1CSC(=S)N1/N=C/c1ccc(Cl)c([N+](=O)[O-])c1	5.8	44.1*	3.9	64.9*	50.8*	7.8
CC1=CC2=NC(=O)/C(=C/c3coc4ccc(Cl)cc4c3=O)C(=N)N2O1	-7.0	41.9*	1.1	6.7	-20.5	4.7
Cc1c(C(=O)O)cccc1-c1ccc(/C=C2\SC(=O)NC2=O)o1	-9.5	45.4*	4.1	-20.4	-19.9	4.7
CN(C)c1ccc(NS(=O)(=O)c2cc3c4c(c2)CC(=O)N4CCC3)cc1	-8.0	-4.7	-10.8	4.3	·	·
COCC(C)n1c(SCc2ccc(C(=O)OC)cc2)nc2ccccc2c1=O (stereo not drawn)	6.1	-15.2	16.7	3.7	·	·
Cc1ccccc1NC(=O)CSc1n[nH]c(-c2ccco2)n1	6.2	16.9	-35.4	1.4	·	·
